Experiments:
[1] = In vitro inhibition of Molt/4f (Human T-lymphoblast) cell proliferation.; type: functional
Summary of the method: (§1)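 Human Molt/4F, MT-4, and Raji cells (wild-type, TK⁻ or dCK⁻) in RPMI-1640 with 10% inactivated FCS, 2 mM L-glutamine and 0.075% NaHCO₃, seeded at 7.5 × 10⁵ cells/mL with compound (0.001–500 µM). Incubated 3 days at 37 °C in humidified CO₂; viable cells counted by Coulter counter. IC₅₀ = 50% reduction in viable cells; means of 2–4 independent experiments.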

MT4 = assay: In vitro inhibition of MT-4 (Human T-lymphocyte) cell proliferation.; type: functional, cell-based; summary of the method: as §1
L1210 [2] = assay: In vitro inhibition of L1210 (murine leukemia) cell proliferation.; type: functional, cell-based; conditions: Mus musculus
Summary of the method: (§2)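 Murine FM3A or L1210 cells in Eagle's MEM with 10% inactivated FCS, 2 mM L-glutamine and 0.075% NaHCO₃, seeded at 5 × 10⁵ cells/mL with compound (0.001–500 µM). After 2 days at 37 °C in humidified CO₂, viable cells were counted with a Coulter counter. IC₅₀ = 50% fewer viable cells; mean of 2–4 experiments.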

[3] = In vitro inhibition of FM3A (murine carcinoma) cell proliferation.; type: functional; conditions: Mus musculus; summary of the method: as §2
CEM (Homo sapiens) [4] = assay: Concentration required to inhibit the proliferation of human T-lymphocyte CEM/o cells by 50%
[5] = Concentration required to inhibit the proliferation of human T-lymphocyte CEM/dCK-(dCyd kinase deficient) cells by 50%; type: functional
Summary of the method: (§3)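 Wild-type CEM and kinase-deficient sublines (AK⁻, dCK⁻, AK⁻/dCK⁻) grown in RPMI-1640 with 10% inactivated FCS, 2 mM L-glutamine and 0.075% NaHCO₃. Cells were exposed to compound at 0.001–500 µM for 3 days at 37 °C in humidified CO₂. Viable cells counted by Coulter counter; IC₅₀ = 50% reduction in viable cells. Mean of 2–4 independent experiments.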

[6] = Concentration required to inhibit the proliferation of human T-lymphocyte CEM/AK-/dCK-(Ado and dCyd kinase deficient) cells by 50%; type: functional; summary of the method: as §3
[7] = Concentration required to inhibit the proliferation of human T-lymphocyte CEM/AK-(Ado kinase deficient) cells by 50%; type: functional; summary of the method: as §3
CEM (Homo sapiens) [8] = assay: Concentration required to inhibit the proliferation of human T-lymphocyte CEM/o cells by 50%; remark: listed apart in the source
[9] = Concentration required to inhibit the proliferation of human T-lymphocyte CEM/AK-(Ado kinase deficient) cells by 50%
L1210 [10] = assay: Antitumor activity in mice bearing L1210 murine leukemia cell line at a dose of 50 mg/kg/day.; type: functional, Mus musculus
Summary of the method: (§4)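 DBA/2 mice (20 g) inoculated ip with 10⁶ L1210 leukemia cells; test agent given ip once daily for 5 successive days beginning 1 day after inoculation, dissolved in Eagle's MEM containing 2.5% Tween (250 μL injection). Untreated tumor-bearing controls; read-out mean survival time in days, 7–15 mice per group.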

[11] = Concentration required to inhibit the proliferation of human T-lymphocyte CEM/dCK-(dCyd kinase deficient) cells by 50%
L1210 [12] = assay: Concentration required to inhibit the proliferation of L1210 murine leukemia cell line by 50% in presence exogenous necleosides dCyd+Ado (100 uM).; type: functional, cell-based; conditions: Mus musculus, in the assay text read “1000 uM” for “100 uM”
Summary of the method: (§5)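 L1210 murine leukemia cells in Eagle's MEM with 10% inactivated fetal calf serum, 2 mM L-glutamine and 0.075% NaHCO₃. 5 × 10⁵ cells/mL were exposed to test compound (0.001–500 µM) together with the stated exogenous nucleoside at subtoxic level. Incubated 2 days at 37 °C in humidified CO₂. Viable cells were counted by Coulter counter. IC₅₀ = 50% reduction in viable cell number; mean of 2–4 independent experiments.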

L1210 [13] = assay: Antitumor activity in mice bearing L1210 murine leukemia cell line at a dose of 25 mg/kg/day.; type: functional, Mus musculus; summary of the method: as §4
L1210 [14] = assay: Concentration required to inhibit the proliferation of L1210 murine leukemia cell line by 50% in presence exogenous necleoside dCyd (100 uM).; type: functional, cell-based; conditions: Mus musculus, in the assay text read “1000 uM” for “100 uM”; summary of the method: as §5
[15] = Concentration required to inhibit the proliferation of human T-lymphocyte CEM cells by 50% in presence exogenous necleoside dCyd (100 uM).; type: functional, cell-based; conditions: CCRF-CEM, in the assay text read “1000 uM” for “100 uM”
Summary of the method: (§6)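 CEM human T-lymphocytes in RPMI-1640 with 10% inactivated FCS, 2 mM L-glutamine and 0.075% NaHCO₃. Test compound (0.001–500 µM) was co-added with the stated subtoxic exogenous nucleoside(s). Incubated 3 days at 37 °C in humidified CO₂, then viable cells counted by Coulter counter. IC₅₀ is the level giving 50% fewer viable cells; means of 2–4 independent experiments.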

L1210 [16] = assay: Concentration required to inhibit the proliferation of L1210 murine leukemia cell line by 50% in presence exogenous necleoside Ado (100 uM).; type: functional, cell-based; conditions: Mus musculus, in the assay text read “1000 uM” for “100 uM”; summary of the method: as §5
[17] = Concentration required to inhibit the proliferation of human T-lymphocyte CEM/AK-/dCK-(Ado and dCyd kinase deficient) cells by 50%
[18] = Concentration required to inhibit the proliferation of human T-lymphocyte CEM cells by 50% in presence exogenous necleoside Ado+dCyd (100 uM).; type: functional, cell-based; conditions: CCRF-CEM, in the assay text read “1000 uM” for “100 uM”; summary of the method: as §6
L1210 [19] = assay: Antitumor activity in mice bearing L1210 murine leukemia cell line at a dose of 12.5 mg/kg/day.; type: functional, Mus musculus; summary of the method: as §4
L1210 [20] = assay: Antitumor activity in mice bearing L1210 murine leukemia cell line at a dose of 100 mg/kg/day.; type: functional, Mus musculus; summary of the method: as §4
L1210 [21] = assay: Concentration required to inhibit the proliferation of L1210 murine leukemia cell line by 50% in presence exogenous necleoside Guo (50 uM).; type: functional, cell-based; conditions: Mus musculus; summary of the method: as §5
[22] = Concentration required to inhibit the proliferation of human T-lymphocyte CEM cells by 50% in presence exogenous necleoside Ado (100 uM).; type: functional, cell-based; conditions: CCRF-CEM, in the assay text read “1000 uM” for “100 uM”; summary of the method: as §6
Raji [23] = assay: Inhibition of human tumor B-lymphoblast Raji/O cell proliferation; type: functional, cell-based; summary of the method: as §1
Raji [24] = assay: Inhibition of human tumor B-lymphoblast Raji/TK-(thymidine kinase deficient) cell proliferation; type: functional, cell-based; summary of the method: as §1
Raji [25] = assay: Inhibition of human tumor B-lymphoblast Raji/dCK-(dcyd kinase deficient) cell proliferation; type: functional, cell-based; summary of the method: as §1
Homo sapiens [26] = species: Homo sapiens; assay: Concentration required to inhibit the proliferation of human T-lymphocyte CEM/dCK-(dcyd kinase deficient) cells by 50%; type: functional; summary of the method: as §3
Homo sapiens [27] = species: Homo sapiens; assay: (§7) Concentration required to inhibit the proliferation of human T-lymphocyte CEM/o cells by 50%; type: functional; summary of the method: as §3
CCRF-CEM = assay: as §7; type: functional, cell-based; summary of the method: as §3
L1210 [28] = assay: Concentration required to inhibit the proliferation of L1210 murine leukemia cell line by 50% in presence of exogenous nucleoside dUrd (125 ug/mL).; type: functional, cell-based; conditions: Mus musculus; summary of the method: as §5
L1210 [29] = assay: Concentration required to inhibit the proliferation of L1210 murine leukemia cell line by 50% in presence of exogenous nucleoside (d)Thd (5 ug/mL).; type: functional, cell-based; conditions: Mus musculus; summary of the method: as §5
L1210 [30] = assay: Concentration required to inhibit the proliferation of L1210 murine leukemia cell line by 50% in presence of exogenous nucleoside dCyd (500 ug/mL).; type: functional, cell-based; conditions: Mus musculus; summary of the method: as §5

SMILES	IC50 [1] [µM]	IC50 (MT4) [µM]	IC50 (L1210 [2]) [µM]	IC50 [3] [µM]	further results
C=C1[C@H](n2cnc3c(S)nc(N)nc32)O[C@H](CO)[C@H]1O	24	0.48	20	26	–
C=C1[C@H](n2cnc3c(N)ncnc32)O[C@H](CO)[C@H]1O	> 500	131	65	232	–
C=C1[C@H](n2cnc3c(N(C)C)nc(N)nc32)O[C@H](CO)[C@H]1O	335	> 500	454	> 500	–
C=C1[C@H](n2cnc3c(SC)nc(N)nc32)O[C@H](CO)[C@H]1O	> 500	> 500	> 500	> 500	–
C=C1[C@@H](O)[C@H](n2cnc3c(N(C)C)nc(N)nc32)O[C@@H]1CO	> 500	> 500	> 500	> 500	–
C=C1[C@@H](O)[C@H](n2cnc3c(N)nc(N)nc32)O[C@@H]1CO	> 200	> 200	> 200	> 200	IC50 (CEM (Homo sapiens) [4]): > 500 µM; IC50 [5]: > 500 µM; IC50 [6]: > 500 µM; IC50 [7]: > 500 µM
C=C1[C@@H](O)[C@H](n2cnc3c(S)nc(N)nc32)O[C@@H]1CO	276	12	207	495	–
C=C1[C@@H](O)[C@H](n2cnc3c(O)nc(N)nc32)O[C@@H]1CO	> 200	> 200	> 200	> 200	IC50 [5]: > 500 µM; IC50 [6]: > 500 µM; IC50 [7]: > 500 µM; IC50 (CEM (Homo sapiens) [8]): > 500 µM
C=C1[C@@H](O)[C@H](n2cnc3c(SC)nc(N)nc32)O[C@@H]1CO	> 500	> 500	> 500	> 500	–
C=C1[C@H](n2cnc3c(N)nc(N)nc32)O[C@H](CO)[C@H]1O	22	> 500	8.2	67	IC50 [9]: 38 µM; Mean survival time (L1210 [10]): 3 days; IC50 [11]: 196 µM; IC50 (L1210 [12]): 41 µM; Mean survival time (L1210 [13]): 8.7 days; IC50 (L1210 [14]): 16 µM; IC50 [15]: 133 µM; IC50 (L1210 [16]): 48 µM; IC50 [17]: 194 µM; IC50 (CEM (Homo sapiens) [4]): 7.7 µM; IC50 [18]: 95 µM; Mean survival time (L1210 [19]): 9.1 days; Mean survival time (L1210 [20]): 2 days; IC50 (L1210 [21]): 44 µM; IC50 [22]: 21 µM
C=C1[C@@H](O)[C@H](n2cnc3c(Cl)nc(N)nc32)O[C@@H]1CO	> 500	> 500	441	469	–
C=C1[C@H](n2cnc3c(Cl)nc(N)nc32)O[C@H](CO)[C@H]1O	22	176	10	50	–
C=C1[C@@H](O)[C@H](n2ccc(N)nc2=O)O[C@@H]1CO	172	121	378	> 500	IC50 (Raji [23]): 33 µM; IC50 (Raji [24]): 52 µM; IC50 (Raji [25]): > 500 µM; IC50 (Homo sapiens [26]): > 500 µM; IC50 (Homo sapiens [27]): 63 µM
C=C1[C@H](n2ccc(=O)[nH]c2=O)O[C@H](CO)[C@H]1O	> 500	> 500	> 500	> 500	–
C=C1[C@H](n2cnc3c(OC)nc(N)nc32)O[C@H](CO)[C@H]1O	23	180	10	41	–
C=C1[C@H](n2cnc3c(O)nc(N)nc32)O[C@H](CO)[C@H]1O	22	150	8.5	102	Mean survival time (L1210 [10]): 5.3 days; IC50 (L1210 [12]): 75 µM; Mean survival time (L1210 [13]): 7.5 days; IC50 (L1210 [14]): 17 µM; IC50 [15]: 136 µM; IC50 (L1210 [16]): 55 µM; IC50 [18]: 136 µM; IC50 [5]: 221 µM; Mean survival time (L1210 [19]): 7.5 days; IC50 [6]: 201 µM; IC50 (CCRF-CEM): 9.4 µM; Mean survival time (L1210 [20]): 2 days; IC50 (L1210 [21]): 51 µM; IC50 [7]: 36 µM; IC50 [22]: 25 µM
C=C1[C@@H](O)[C@H](n2cnc3c(N)ncnc32)O[C@@H]1CO	> 500	43	228	466	–
C=C1[C@@H](O)[C@H](n2ccc(=O)[nH]c2=O)O[C@@H]1CO	> 500	450	> 500	> 500	–
C=C1C(n2ccc(N)nc2=O)O[C@H](CO)[C@@H]1O (stereo partly specified)	0.11	0.19	2	11	IC50 (Raji [23]): 0.025 µM; IC50 (L1210 [28]): 1.47 µM; Mean survival time (L1210 [10]): 12 days; IC50 (Raji [24]): 0.035 µM; IC50 (Raji [25]): 31 µM; IC50 (L1210 [29]): 1.18 µM; IC50 (L1210 [30]): 475 µM; Mean survival time (L1210 [20]): 15.6 days; IC50 (Homo sapiens [26]): 60 µM; IC50 (Homo sapiens [27]): 0.046 µM
C=C1[C@@H](O)[C@H](n2cnc3c(O)ncnc32)O[C@@H]1CO	> 200	> 200	> 200	> 200	–
C=C1[C@@H](O)[C@H](n2cnc3c(OC)nc(N)nc32)O[C@@H]1CO	> 500	> 500	446	439	–
C=C1[C@H](n2cnc3c(O)ncnc32)O[C@H](CO)[C@H]1O	> 200	> 200	60	113	–

Source: ChEMBL document CHEMBL1126204, “Nucleic acid related compounds. 74. Synthesis and biological activity of 2'(and 3')-deoxy-2'(and 3')-methylenenucleoside analogues that function as mechanism-based inhibitors of S-adenosyl-L-homocysteine hydrolase and/or ribonucleotide reductase” (J Med Chem, 1992)
